Jurkat NFkB inh: lowers PMA/ionomycin-induced NF-kB signal in Jurkat cells; inhibition, % at 4 µM; PMA/ionomycin-induced NF-kB luciferase reporter, luminescence; AID 435003; 0.53% of 330,000 active; in the data active = inhibition above about 50%
CHOP inh: CHOP inhibition in unfolded protein response. 3.8% of 220,000 active. CHO-K1 CHOP-promoter luciferase, tunicamycin-induced, 15-18 h. inhibition, % at 10 µM;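 active = compounds that reduced the stress-induced luciferase reporter signal by more than about 70% of percent inhibition, limit read from the data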;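 note: 0% = tunicamycin plus vehicle and 100% = wells without tunicamycin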
697 NFkB inh: inhibitors of the PMA/ionomycin-induced NF-kB reporter in 697 B cells; 697 B-cell NF-kB luciferase reporter, 16 h; inhibition, % at 4 µM; 0.33% of 330,000 active; AID 435022; in the data active = inhibition above about 35%
CHOP UPR activ: activators of apoptotic arm of unfolded protein response (CHOP); 0.34% of 330,000 active; activation, % at 10 µM; CHO-CHOP luciferase reporter, UPR activation, luminescence; percent of tunicamycin response over DMSO baseline;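 active = at 10 µM dose, activation of 40% or more, normalized to positive control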;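 note: 100% = tunicamycin at 10 µg/mL and 0% = DMSO alone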
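System: CHO-CHOP luciferase reporter cell line | Buffer or medium: F12 medium containing 10% fetal bovine serum | Doses: One dose, 10 µM in 0.5% DMSO | Times: 6 h compound exposure at 37 °C after overnight seeding | Signal: Luciferase luminescence | Read-out: % activation vs tunicamycin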
XBP1 UPR activ: activators of adaptive arm of unfolded protein response (XBP1). CHO-XBP1 luciferase reporter, IRE1-XBP1 UPR activation, luminescence; percent of tunicamycin response, DMSO as zero. activation, % at 20 µM. 0.33% of 330,000 active;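 active = versus positive control, 20 µM dose yields 30% or more activation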;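 note: 100% = tunicamycin at 10 µg/mL and 0% = DMSO only wells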
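Material: CHO cell line with stable XBP1 luciferase reporter; buffer or medium: F12 medium containing 10% fetal bovine serum; compound: single point, 20 µM final compound, 1% DMSO; incubation: 6 h treatment, 37 °C; measured by: glow luminescence from Steady-Glo reagent; evaluation: activation, % of tunicamycin; control set: tunicamycin high, DMSO low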
* marks the source's active call; other numbers are inactive results; nt = not tested or not shown. The full list was thinned out, with hits kept by preference.

SMILES | Jurkat NFkB inh | CHOP inh | 697 NFkB inh | CHOP UPR activ | XBP1 UPR activ
CCn1c(SCC(=O)Nc2ccc3c(c2)oc2ccccc23)nnc1-c1ccc(N)cc1 | -14.5 | 95.1* | -34.8 | 7.3 | 0.2
CCOC(=O)c1[nH]c2ccccc2c1NC(=O)Nc1ccc(OC)cc1 | -9.6 | 86.5* | 2.6 | 1.6 | -2.1
Cc1ccc(C)c(N(C(=O)Cn2nnc3ccccc32)C(C(=O)NC(C)(C)C)c2ccsc2)c1 (stereo not given) | -15.4 | 70.6* | -35.9 | 0.3 | 7.3
CC(C)CCOc1cccc(OCC(=O)O)c1 | 6.0 | 86.3* | 11.0 | -1.4 | -0.9
O=C(COc1ccccc1)Nc1ccc(Cl)cn1 | -39.5 | -15.3 | -7.1 | 3.6 | 1.9
CC(NC(=O)CNC(=O)C1CCCCC1)c1ccc(S(N)(=O)=O)cc1 (stereo not given) | 1.4 | nt | 7.5 | 2.0 | -1.9
COc1ccc(-c2nc(N)nc(C)c2Oc2ccccc2Br)c(O)c1 | 22.8 | 95.4* | -17.6 | -0.2 | -2.6
Cn1ncc(C#N)c1/N=C/N(Cc1ccccc1)Cc1ccccc1 | 3.1 | 89.2* | -55.6 | -1.1 | -2.5
Cc1noc(C)c1CCC(=O)N1CCCC(CCC(=O)NCc2ccccc2F)C1 (stereo not given) | -13.0 | 1.4 | 13.2 | 1.0 | 0.3
CCc1nc(N2CCN(S(C)(=O)=O)CC2)c2c3c(sc2n1)CCCC3 | -28.9 | 11.8 | 5.0 | 1.8 | -0.9
O=C(CCC1CCCC1)N1CCN(C(=O)COc2ccccc2)CC1 | -5.8 | 75.0* | -6.9 | 0.4 | -2.7
O=C(O)c1ccccc1C(=O)Nc1ccc(Oc2cccc3ccccc23)cc1 | nt | 77.9* | nt | nt | nt
CCOC(=O)Cn1c(=O)c(F)cn(Cc2ccc(OC)c([N+](=O)[O-])c2)c1=O | 1.2 | nt | 5.3 | 1.2 | -2.3
COc1cccc(CN(C)C(=O)C2CCN(S(=O)(=O)c3cccs3)CC2)c1OC | -0.1 | nt | 17.0 | 0.9 | -0.3
COC(=O)c1ccc(NC(=O)CS(=O)(=O)c2ccccc2)cc1 | -15.9 | nt | 0.9 | 2.3 | -2.2
CCn1ncc(Br)c1C(=O)N(C)C12CC3CC(CC(C3)C1)C2 | 7.4 | 87.1* | 17.5 | -1.5 | -3.0
Cc1ncc([N+](=O)[O-])n1CC(=O)Nc1ccc(F)c(Cl)c1 | -7.3 | nt | 5.1 | -0.5 | -5.0
CC(=O)Nc1ccc(Nc2cc(C)nc3c(-c4ccc(Cl)cc4)cnn23)cc1 | -106.3 | 75.5* | -110.5 | 5.9 | -0.6
COc1ccc(NC(=O)COc2ccccc2Cl)cc1S(=O)(=O)N1CCCCC1 | -7.1 | nt | -15.0 | -0.9 | -5.7
Cc1c(C)n(C(=O)CSc2nc3ccccc3[nH]2)c2ccccc12 | -3.6 | 80.4* | -7.3 | -3.2 | -1.4
CC(C(=O)Nc1ccccc1)N(c1cccc(Cl)c1)S(C)(=O)=O (stereo not given) | 11.0 | 12.3 | 5.2 | 3.3 | -0.9
Cc1ccc(-c2nnc(Cc3ccc(Cl)cc3)o2)cc1 | -19.6 | 57.2 | -13.8 | 2.0 | 4.5
CCCCN(Cc1ccccc1)S(=O)(=O)c1cc(Br)cc2c1N(C(C)=O)C(C)C2 (stereo not given) | 4.0 | 84.4* | -16.6 | 0.2 | -2.1
C/C(=N\N=C1\NC(=O)C(CC(=O)Nc2ccc(Cl)cc2)S1)c1ccco1 (stereo not given) | 5.3 | 29.0 | 1.0 | 1.0 | -1.9
O=C(CC1NC(=O)NC1=O)Nc1ccc(Cl)cc1 (stereo not given) | -3.6 | 74.6* | -19.0 | 1.9 | 2.1
SMILES | Jurkat NFkB inh | CHOP inh | 697 NFkB inh | CHOP UPR activ | XBP1 UPR activ
Cc1ccc(-c2nc(CS(=O)CC(=O)NC3CCC(C)CC3)c(C)o2)cc1 (stereo not given) | 8.1 | 55.7 | 8.8 | -1.1 | 0.2
O=S(=O)(c1ccc(Cl)s1)N1CCN(Cc2ccccc2)CC1 | 10.7 | 80.7* | 12.1 | -0.8 | -3.9
CCCCn1c(SCC(=O)Nc2nnc(C(C)C)s2)nc2c1c(=O)n(C)c(=O)n2C | -0.7 | 48.5 | -1.5 | -2.1 | 1.1
NS(=O)(=O)c1ccc(CNC(=O)c2cc(=O)c3ccccc3o2)cc1 | -4.8 | nt | 5.8 | 0.6 | 0.2
CCN(CCNC(=O)C1CCN(Cc2nc(-c3cccc(Cl)c3)oc2C)CC1)c1ccccc1 | 3.1 | 94.6* | 3.7 | 0.3 | 6.4
CCOC(=O)c1sc(Nc2ccccc2)nc1C | -77.6 | 31.8 | -41.5 | 4.4 | 3.5
CC(N)=Nc1ccc([N+](=O)[O-])cc1 | -16.4 | -16.6 | 11.8 | 2.8 | -0.6
Cc1ccc(C(C)C)c(OCC(=O)NNCC(=O)Nc2cccc(F)c2)c1 | -6.4 | nt | 4.7 | 2.5 | -1.1
COc1ccc(Br)cc1C(=O)N/N=C/c1ccc([N+](=O)[O-])cc1 | 5.8 | 100.0* | 12.3 | -1.3 | 4.7
O=C1Nc2ccc(Cl)cc2[C@@](C#CC2CC2)(C(F)(F)F)O1 | -2.9 | 101.9* | 4.1 | -0.3 | -4.6
C=CCOc1ccccc1CNc1ccccc1C | -1.7 | 70.1* | 1.0 | 0.0 | -2.7
COc1ccc(C2CC(O)(c3ccccc3)Oc3cc(OC)cc(OC)c32)cc1 (stereo not given) | 5.5 | 84.8* | 7.6 | -0.4 | 2.0
COc1cccc(-c2ccc(C#N)c(OC(=O)c3c(Cl)cccc3Cl)n2)c1 | 25.2 | 35.6 | 1.1 | 0.9 | -4.4
COc1cc2c(cc1OC)C(c1ccc(-c3ccc(Cl)c(Cl)c3)o1)=NCC2 | 2.2 | 80.2* | -14.7 | 0.8 | 4.7
O=c1oc2ccccc2cc1-c1nc2ccccc2o1 | -86.0 | 0.7 | -97.9 | 3.5 | -0.8
CCOc1ccc2nc(NC3=NC(C)(C)C=C(C)N3)nc(C)c2c1 | -19.2 | 3.7 | 13.3 | -2.0 | 0.6
O=C1CC(c2cccs2)Cc2nc(NCC3CCCO3)ncc21 (stereo not given) | -2.2 | -2.3 | 7.5 | 0.8 | -0.7
c1ccc(-c2nn[nH]n2)nc1 | -5.6 | -20.3 | 1.8 | 0.4 | -1.6
O=C(COC(=O)c1ccc2[nH]c3c(c2c1)CCCC3)Nc1ccccc1 | -11.7 | -17.7 | -26.5 | -0.9 | 1.3
CC(C)OC(=O)CC(=O)CSc1nc2c(cc1C#N)CCCC2 | -26.5 | 80.1* | -26.7 | 0.9 | -2.0
CCN(CC)CCNC(=O)c1[nH]c2ccc(OCc3ccccc3)cc2c1C | -8.9 | 11.3 | -45.8 | 1.7 | 9.8
CC(C)C(OC(=O)c1cccs1)C(=O)NCc1ccco1 (stereo not given) | -4.9 | 34.7 | 0.4 | -1.5 | -1.5
O=C(COC(=O)c1c(Cl)ccc(Cl)c1Cl)NC(=O)NCc1ccccc1 | 13.2 | 83.9* | 2.8 | 0.3 | -1.0
O=C(/C=C/c1cccnc1)/C=C/c1cccnc1 | nt | 97.4* | nt | nt | nt
CC(C)CC(=O)Nc1ccc(-c2nnn(CC(=O)NCc3ccco3)n2)cc1 | -7.7 | -13.5 | -35.2 | 3.5 | 0.5

Assay outcomes as filed in PubChem.
